The entries come from a sample that favours hits as a whole.
MPTP block: mitochondrial permeability transition pore inhibitors, primary screen, biochemical, isolated mouse mitochondria, absorbance; 360,000 tested, 1.4% active; Ca2+ swelling absorbance, 30 min; inhibition, % at 10 µM;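 active = inhibition of 50% or more, scaled per plate between neutral and stimulator controls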;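 note: 0% = DMSO wells given calcium and 100% = 1 mM EGTA wells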
T cruzi inh: inhibitors of intracellular T. cruzi growth, primary screen, luminescence, NIH3T3 host cells; T. cruzi beta-gal in NIH3T3, 90 h; inhibition, % (no concentration beside the values); 300,000 tested, 1.4% active;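 active = mean inhibition across valid replicates above about 55%, limit read from the data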;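 note: signal also drops with host cell toxicity which is not excluded here; 0% = plate median of DMSO wells and 100% = zero luminescence signal; higher percent means less beta-gal luminescence so fewer parasites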
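System – NIH/3T3 host cells with β-galactosidase reporter T. cruzi · Doses – single 50 nL compound addition per well in DMSO · Reagent – 5000 T. cruzi trypomastigotes/well · Medium – Low-serum DMEM with 2% FBS · Timing – ≥90 h infection period, 3 h prior cell attachment · Evaluation – parasite load inhibition, % · Technique – GalScreen luminescence, 60 min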
Hep lipid drop: inhibitors of hepatocyte lipid droplet formation, primary screen, imaging, high-throughput imaging, BODIPY stain | AML12 mouse hepatocytes, oleate lipid droplets | inhibition, % at 6.5 µM | 240,000 tested, 0.4% active;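 active = lipid droplet intensity inhibited by at least 50%, with more than 500 cells counted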
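Assay system: AML12 hepatocytes (mouse); Probe or stimulus: oleic acid at 100 µM to induce lipid droplet formation; Dosing: compound at 6.5 µM only; Schedule: compound with oleate, overnight; Detection: fluorescence imaging, 20x objective, two fields per well; Measure: % inhibition of lipid droplet signal.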
Redox H2O2 prof: compounds producing H2O2 with reducing agent – biochemical, NIH compound library profiling, artefact control for MLSCN library redox annotation, primary screen; 200,000 tested, 0.03% active; activation, % at 10 µM; DTT-dependent redox cycling H2O2, phenol red/HRP absorbance; 100% = 100 µM peroxide control, 0% = buffer;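 active = activation of at least 50% relative to the plate's high and low controls in the primary single-dose screen; inactive = activation below 50%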;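 note: compound incubated with DTT at 0.8 mM final as the reducing agent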
L major viab: Leishmania major promastigote growth inhibition, primary screen; Leishmania major promastigotes, resazurin fluorescence viability; inhibition, % at 10 µM; AID 1063, 2008; 200,000 tested, 9% active; in the data active = inhibition above about 50%;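 note: promastigotes grown with compound for 44 hours at 28 °C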
An asterisk follows results filed as active; ? = inconclusive; . = no result shown; ! = not active in a repeat.

SMILES	MPTP block	T cruzi inh	Hep lipid drop	Redox H2O2 prof	L major viab
Clc1cnc(N/N=C/c2cccs2)c(Cl)c1	7	-6	.	2	-1
O=C(N/N=C/c1ccc2cccc(OCc3ccccc3)c2n1)c1ccc(Br)cc1	1	0	.	-5	75*
CCc1ccc2c(c1)CCCN2C(=O)c1ccccc1C(=O)O	5	38	-8	3	99*
NC(=O)N/N=C/c1sc(N2CCCCC2)nc1-c1cccs1	1	-4	.	.	.
Cc1cc(C)c2c3c(sc2n1)C1(CCSCC1)C(C#N)=C(N)O3	2	64*	2	2	100*
CSc1ccc(OC2CCCCC2NS(=O)(=O)c2ccc(Cl)cc2)cc1 (configuration not stated)	35	13	-33	-1	96*
O=C(CSc1cccc[n+]1[O-])c1ccc(Cl)s1	0	-28	-4	-1	0
O=C(CSc1ccc(F)cc1)Nc1ccc(C2SCCS2)cc1	7	10	0	.	.
Cc1nc2ccc3nc(NC(=O)c4ccc5c(c4)OCCO5)sc3c2s1	1	-10	.	0	-2
COc1cccc(CNC(=O)N[C@@H](C)C(=O)O)c1	1	10	-2	.	.
COc1ccc(Cl)cc1NC(=O)CN(C)C(=O)c1ccc(-n2cncn2)cc1	-2	.	.	.	.
CCN1C(=O)[C@H]2[C@@H](c3ccc(Cl)cc3)N3C(=O)CN(CC4CC4)C(=O)[C@@]3(Cc3ccccc3)[C@H]2C1=O	1	-10	8	.	.
Cc1snc(SCC(=O)c2ccc(Cl)cc2)c1C#N	-1	15	.	4	99*
O=C(/C=C/c1cccs1)NC(=S)NNC(=O)c1ccccc1O	10	-15	1	-1	99*
Cc1cc(F)ccc1N1CCC(N2CCN(CCC(C)C)C(CCO)C2)CC1 (configuration not stated)	9	15	-1	-1	95*
Cc1cnccc1CNC(=O)CC1C(=O)NCCN1CC(C)(C)C (configuration not stated)	1	1	4	0	-10
O=C(N/N=C/C(Br)=C/c1ccccc1)c1n[nH]c2c1CCC2	0	-24	?	0	98*
Cc1nn(-c2nnc(NC3CCCCC3)nn2)c(C)c1Br	2	17	-4	0	26
CCCCn1c(N)c(N(CC(C)C)C(=O)CSc2nnc(C)n2-c2ccccc2)c(=O)[nH]c1=O	-1	.	.	.	.
COc1ccc(-n2c(COc3ccc(C)cc3)nnc2SCc2ccc(C#N)cc2)cc1	0	35	.	2	68*
O=C(CSC1=NCCN1)NC(c1ccccc1)c1ccccc1	-1	12	1	1	94*
COc1ccc2c(C=Nc3c(C)n(C)n(-c4ccccc4)c3=O)c(O)n(Cc3ccco3)c(=O)c2c1	-2	30	.	0	76*!
CCC(C)NCCOCCOc1ccc(Cl)c(C)c1C (configuration not stated)	2	59*	-14	0	98*
CCOC(=O)C1(C(F)(F)F)N=C(c2cccnc2)OC(N2CCCCC2)=N1 (configuration not stated)	0	9	10	1	4
O=C(Cn1c(/C=C/c2ccccc2)nc2ccccc21)Nc1ccc(F)cc1	42	20	-54	0	63*
SMILES	MPTP block	T cruzi inh	Hep lipid drop	Redox H2O2 prof	L major viab
Cc1ncc([N+](=O)[O-])n1CC(=O)Nc1ccc(Cl)cc1	0	7	-3	.	.
COc1ccc(-n2cnc3c(sc4nc(N5CCOCC5)c5c(c43)CCCC5)c2=O)cc1	-3	11	19	-1	87*
O=[N+]([O-])c1cccc(-c2csc(N/N=C/c3cccc(O)c3)n2)c1	1	?	19	-1	98*
O=C(NNc1cccc(Cl)c1)c1cccnc1Cl	1	11	0	0	88*
CC1=CC(=C(C#N)C#N)c2ccccc2N1C	-2	6	10	-2	99*
CCN1CCN(C(=O)C(C)Sc2nc3nc(C)cc(C)n3n2)CC1 (configuration not stated)	-1	.	.	.	.
COC(=O)[C@]12CCCCC=C1N(CCC1=CCCCC1)C(=O)[C@H](CC(=O)NCc1cccc3ccccc13)C2	0	.	.	.	.
CCN(CC)c1ccc2cc(S(=O)(=O)c3ccc(Cl)cc3)c(=O)oc2c1	1	41	-13	1	-1
COc1ccc(CCN2CN(S(=O)(=O)c3ccc(OC)cc3)c3nc4ccccc4nc32)cc1	-1	3	-9	0	85*
CCN1CCCC1CNCc1cccc(OC)c1OCc1ccccc1 (configuration not stated)	-1	7	4	0	85*
COC(=O)CSc1ncnc2c(C)csc12	0	-13	9	.	.
CN(C)CC/C=C1/c2ccc(F)cc2Sc2ccc(Cl)cc21	-6	29	.	.	.
CC(C)C(=O)N1CCN(c2cc(N3CCN(C)CC3)c(F)cc2[N+](=O)[O-])CC1	-1	77*	-2	-1	96*
O=S(=O)(/C=C/c1ccccc1)N1CCN(Cc2ccc3c(c2)OCO3)CC1	1	3	-6	-1	85*
Cn1cc(CN2CCC(CO)(CCCc3ccccc3)CC2)c(-c2ccccc2)n1	0	-8	-18	.	.
COc1ccccc1NC(=O)C(C)OC(=O)CCCOc1ccccc1 (configuration not stated)	-1	-16	.	.	.
C=CCOC(=O)c1cc(-c2ccc(/C=C3\C(=O)NC(=O)C(C#N)=C3C)o2)ccc1Cl	-12	.	13	17	86*
CC(c1ccccc1)N1C(=O)NC(NC(=O)C(C)(C)C)(C(F)(F)F)C1=O (configuration not stated)	1	-7	6	0	52*
CC(C)S(=O)(=O)c1cnc(-c2cccnc2)nc1N	0	-15	6	.	.
Cc1nn(S(=O)(=O)c2ccccc2)c(C)c1S(=O)(=O)N1CCOCC1	0	14	-1	.	.
COc1cc2cc3c(N)c(C(=O)NCc4ccco4)sc3nc2cc1OC	1	16	.	-3	81*
O=C(N/N=C/c1cccnc1)c1cc(-c2ccc(Cl)cc2)nc2ccccc12	5	14	.	.	.
CC1(C)CC(=O)C2=C(C1)N(CCN1CCOCC1)C1=C(C(=O)CC(C)(C)C1)C2c1cccc(Cl)c1	-1	11	.	-3	61*
COc1cc(/C=N/NC(=O)CN2CCCCC2)ccc1OCc1ccccc1	0	-4	35	0	95*
O=C(Nc1ccccc1)N1CCCCC1c1cccnc1 (configuration not stated)	-1	44	-3	1	77*

Compound activity: PubChem BioAssay, several laboratories
